# The source made the active and inactive calls.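 How the source made its calls: active means insulin-degrading enzyme inhibitors with IC50 at or below 10 µM; inactive means the rest.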
# Target: Insulin-degrading enzyme (Homo sapiens) (UniProt P14735)
# Assay: IDE inhibitors, wild-type enzyme, late-stage follow-up, counter-screen for IDE inhibitor project, biochemical, fluorescence polarization, FAbetaB substrate, round 2 (AID 624353)
# Details: recombinant IDE, FAbetaB cleavage
# Procedure, shortened: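 Assay system – recombinant WT IDE · Buffer or medium – HEPES, pH 7.4 · Incubation – reaction at room temperature · Detection – fluorescence polarization, ex 485 nm, em 525 nm · Control set – DMSO-only wells as low control, IDE inhibitor Ii1 as high · Repeats – each compound dose-response run in triplicate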
# Insulin-degrading enzyme (Homo sapiens), sequence (P14735 whole entry, looked up): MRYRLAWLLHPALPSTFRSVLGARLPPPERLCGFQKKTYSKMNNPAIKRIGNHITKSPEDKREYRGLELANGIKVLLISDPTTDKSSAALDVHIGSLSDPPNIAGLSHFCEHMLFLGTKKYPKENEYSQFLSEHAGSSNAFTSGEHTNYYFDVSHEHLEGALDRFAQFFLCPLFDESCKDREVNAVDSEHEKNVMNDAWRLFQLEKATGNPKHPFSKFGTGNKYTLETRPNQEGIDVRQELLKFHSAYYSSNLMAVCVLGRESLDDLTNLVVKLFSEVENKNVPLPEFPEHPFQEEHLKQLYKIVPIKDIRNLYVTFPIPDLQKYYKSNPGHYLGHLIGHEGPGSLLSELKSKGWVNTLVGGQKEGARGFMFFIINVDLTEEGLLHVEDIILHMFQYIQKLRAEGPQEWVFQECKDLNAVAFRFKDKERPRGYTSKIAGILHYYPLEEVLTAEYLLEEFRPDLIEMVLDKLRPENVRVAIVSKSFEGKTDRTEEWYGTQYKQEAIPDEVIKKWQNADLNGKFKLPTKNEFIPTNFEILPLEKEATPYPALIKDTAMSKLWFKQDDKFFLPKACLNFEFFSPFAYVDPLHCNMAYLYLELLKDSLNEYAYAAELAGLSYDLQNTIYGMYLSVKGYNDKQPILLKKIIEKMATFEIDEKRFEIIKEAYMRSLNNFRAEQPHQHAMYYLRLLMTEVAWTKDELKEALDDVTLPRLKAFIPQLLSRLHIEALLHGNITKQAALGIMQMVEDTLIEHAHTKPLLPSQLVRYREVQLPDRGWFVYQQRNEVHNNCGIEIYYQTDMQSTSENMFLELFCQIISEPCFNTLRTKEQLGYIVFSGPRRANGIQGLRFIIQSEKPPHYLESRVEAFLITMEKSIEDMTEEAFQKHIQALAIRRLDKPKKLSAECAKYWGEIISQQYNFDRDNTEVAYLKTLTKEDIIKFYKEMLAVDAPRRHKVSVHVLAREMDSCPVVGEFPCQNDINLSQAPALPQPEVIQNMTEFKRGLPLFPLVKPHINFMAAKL
row,SMILES,IC50
1,c1coc(Cn2c(SCc3nc4ccccc4[nH]3)nnc2-c2cnccn2)c1,> 33 µM (inactive)
2,O=C(c1ccc(Oc2ccc(F)cc2)cc1)N1CCN(C(=O)C2COc3ccccc3O2)CC1 (centres undefined),> 33 µM (inactive)
3,COc1ccc(C(=O)N2CCN(C(=O)COc3ccc(C)cc3)CC2)cc1OC,> 33 µM (inactive)
4,Cc1ccc(COCc2nnc(SCc3nc4ccccc4[nH]3)n2Cc2ccco2)cc1,> 33 µM (inactive)
5,COc1cc(C(=O)N2CCN(C(=O)C3COc4ccccc4O3)CC2)cc(Cl)c1OC (centres undefined),> 33 µM (inactive)
6,COc1ccc(OCC(=O)N2CCN(C(=O)c3ccc(OC)c(OC)c3)CC2)cc1,> 33 µM (inactive)
7,O=C(c1ccc(OCC2CCCO2)cc1)N1CCN(C(=O)C2COc3ccccc3O2)CC1 (centres undefined),> 33 µM (inactive)
8,O=C(c1ccc2nc(C(F)(F)F)[nH]c2c1)N1CCN(C(=O)C2COc3ccccc3O2)CC1 (centres undefined),7 µM
9,c1coc(Cn2c(SCc3nc4ccccc4[nH]3)nnc2-c2ccco2)c1,> 33 µM (inactive)
10,COc1ccc(C(=O)N2CCN(C(=O)C(c3ccccc3)c3ccccc3)CC2)cc1OC,> 33 µM (inactive)

# Next, values leading:
row,IC50,SMILES
1,> 33 µM (inactive),COc1ccc(C(=O)N2CCN(C(=O)CCc3c[nH]c4ccccc34)CC2)cc1OC
2,> 33 µM (inactive),COc1ccc(C(=O)N2CCN(C(=O)COc3ccc(Cl)cc3)CC2)cc1OC
3,> 33 µM (inactive),COc1ccc(C(=O)N2CCN(C(=O)COc3ccccc3)CC2)cc1OC
4,> 33 µM (inactive),COc1ccc(C(=O)N2CCN(C(=O)C3CC(=O)N(c4ccccc4)C3)CC2)cc1OC (centres undefined)
5,> 33 µM (inactive),c1ccc(-c2nnc(SCc3nc4ccccc4[nH]3)n2Cc2ccco2)nc1
6,> 33 µM (inactive),c1ccc(-c2nnc(SCc3nc4ccccc4[nH]3)n2Cc2ccco2)cc1
7,> 33 µM (inactive),O=C(c1ccc(Oc2ccccc2)cc1)N1CCN(C(=O)C2COc3ccccc3O2)CC1 (centres undefined)
8,> 33 µM (inactive),Clc1ccc(COCc2nnc(SCc3nc4ccccc4[nH]3)n2Cc2ccco2)cc1
9,> 33 µM (inactive),Cc1nc(COc2ccc(C(=O)N3CCN(C(=O)C4COc5ccccc5O4)CC3)cc2)cs1 (centres undefined)
10,> 33 µM (inactive),CCOc1ccc(C(=O)N2CCN(C(=O)C3COc4ccccc4O3)CC2)cc1 (centres undefined)
11,> 33 µM (inactive),c1coc(Cn2c(SCc3nc4ccccc4[nH]3)nnc2-c2cccs2)c1
12,4 µM,COc1cccc(C(=O)N2CCN(C(=O)C3COc4ccccc4O3)CC2)c1 (centres undefined)
13,> 33 µM (inactive),Cc1ccc(-c2nnc(SCc3nc4ccccc4[nH]3)n2Cc2ccco2)cc1
14,6 µM,CC(=O)Nc1ccccc1C(=O)N1CCN(C(=O)C2COc3ccccc3O2)CC1 (centres undefined)

# From PubChem BioAssay AID624353 (The Scripps Research Institute Molecular Screening Center, 2012)
